From PubChem BioAssay
Most compounds without a hit are left out; they make up all but 3.6% or so of the library.
HIF act: HIF pathway transcriptional activation | U2OS HRE-luciferase reporter, luminescence; normalized: DMSO 0%, desferrioxamine 100% | activation, % at 7.5 µM (by protocol) | 0.32% of 300,000 active | AID 1910;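 active = mean activation of at least 10% of the iron chelator positive control signal, with at least half of replicates also reaching 10%; inconclusive = mean and replicate majority disagree about reaching 10%; inactive = mean and most replicates under 10%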
Beta cell apopt: beta cell apoptosis inhibition; 0.8% of 300,000 active; INS-1E cytokine-induced death, ATP luminescence, 48 h; percent of positive-control rescue, neutral wells zero; protection from apoptosis, % (concentration not given with the values);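 active = Every replicate reaches about 75%, or at least half do and their mean reaches it too, limit read from the data; inconclusive = At least half of replicates reach the limit but their mean does not; inactive = Under half of replicates reach the limit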;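 note: higher means more ATP so stronger rescue from cytokine killing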
T cruzi inh: T. cruzi replication inhibition | T. cruzi beta-gal in NIH3T3, luminescence, 90 h | inhibition, % (no concentration beside the values) | 1.4% of 300,000 active;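 active = mean inhibition across valid replicates above about 55%, limit read from the data; inconclusive = mean below that limit but half or more replicates reach it; inactive = mean below it, under half of replicates reach it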;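 note: signal also drops with host cell toxicity which is not excluded here; higher percent means less beta-gal luminescence so fewer parasites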
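compound dosing = single 50 nL compound addition per well in DMSO | material = NIH/3T3 host cells with β-galactosidase reporter T. cruzi | input = 5,000 host fibroblasts per well | timing = ≥90 h infection period, 3 h prior cell attachment | read-out basis = percent inhibition of parasite-derived β-gal signal | detection = GalScreen β-gal luminescence, detergent lysis, 60 min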
SKKanGAS inh: inhibitors of SKKanGAS S. pyogenes growth in kanamycin (SK-promoter or general growth effect); BacTiter-Glo, 6 h; inhibition, % at 7.5 µM; 1.3% of 300,000 active;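 active = mean replicate score, as percent of positive control median, at least 50; inconclusive = mean below 50 but one replicate at or above 50; inactive = mean and every replicate below 50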;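 note: strain carries kanamycin resistance gene driven by streptokinase promoter and grows in 40 µg/ml kanamycin; loss of luminescence reflects streptokinase promoter inhibition or plain growth inhibition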
PfHsp90 yeast 2: inhibits growth of yeast expressing Plasmodium falciparum Hsp90; S. cerevisiae expressing PfHsp90, BacTiter-Glo ATP, 48 h; yeast lacking PDR1 and PDR3 efflux regulators; inhibition, % at 9.4 µM; 0.32% of 310,000 active;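 active = every replicate shows inhibition above about 80%, whatever the replicate mean, limit read from the data; inconclusive = mean inhibition reaches the set limit but some replicate falls short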
CSC inhib: blocks cancer stem cells; inhibition, % at 7.5 µM; AID 2717; 1.1% of 300,000 active; cancer stem cell-like cells viability, luminescence; in the data active = inhibition above about 75%; inconclusive = no clear call, values can overlap the other calls; tested in HMLE shEcad cells
Each line names hits and unclear results; the compound was inactive in the other large screens.

O=C(O)c1ccc(Nc2ncc([N+](=O)[O-])cc2[N+](=O)[O-])cc1	T cruzi inh inconclusive (no result: Beta cell apopt)
CCCn1c(=O)c(C(=O)Nc2ncccc2C)c(O)c2ccccc21	SKKanGAS inh 55 (no result: CSC inhib)
Cc1nn(Cc2ccccc2)c(C)c1C(=O)OCC(=O)c1cc(C)n(CC(F)(F)F)c1C	CSC inhib 78
O=C(Oc1c(CN2CCOCC2)cc(Cl)c2cccnc12)c1ccccc1F	T cruzi inh 74.2
O=C(CSc1ncnc2nc[nH]c12)Nc1nnc(SCc2ccc(Cl)c(Cl)c2)s1	CSC inhib 93.5
Cc1ccc(NC2=C(Cl)C(=O)c3ccccc3C2=O)cc1	CSC inhib 112
O=C1NC[C@H](c2ccccc2)OC(=O)[C@H](Cc2ccc(F)cc2)C/C=C\C[C@H]1CC(=O)N(CCO)Cc1ccccc1	none (no result: HIF act, T cruzi inh, SKKanGAS inh)
COCc1nnc(NC(=O)c2ccc(S(=O)(=O)N(C)C3CCCCC3)cc2)o1	SKKanGAS inh 62
N#CC1=C(N)Oc2c(ccc3cccnc23)C1c1ccccc1 (stereo not drawn)	Beta cell apopt 97
CN(c1ccccc1)S(=O)(=O)c1ccc(Cl)c(C(=O)Nc2ccncc2)c1	none (no result: HIF act, T cruzi inh, SKKanGAS inh)
Cc1ccc2oc(C(=O)Nc3cc(C)on3)c(C)c2c1	none (no result: HIF act, T cruzi inh, SKKanGAS inh, CSC inhib)
CC(C)C(=O)NC(c1ccc(N(C)C)cc1)c1c(O)ccc2ccccc12 (stereo not drawn)	none
O=C(CCCN1C(=O)/C(=C\c2cccs2)SC1=S)NNC(=O)c1cccnc1	none
COc1cccc(NC(=O)COC(=O)c2c3c(nc4ccccc24)CCC(C)C3)c1 (stereo not drawn)	T cruzi inh 72.7
O=C(NCC1CCCO1)c1ccc(COc2ccccc2)o1 (stereo not drawn)	none (no result: Beta cell apopt)
Cc1sc2ncnc(N3CCN(S(=O)(=O)c4ccc(F)cc4)CC3)c2c1C	none
CC(NC(=O)c1cccc(Cn2cc([N+](=O)[O-])cn2)c1)c1ccc(C(C)(C)C)cc1 (stereo not drawn)	T cruzi inh 55
C[C@@H]1CN([C@H](C)CO)C(=O)Cc2cc(NS(=O)(=O)c3ccc(Cl)cc3)ccc2O[C@H]1CN(C)Cc1ccc(C(F)(F)F)cc1	CSC inhib 105.3 (no result: HIF act, T cruzi inh, SKKanGAS inh)
Cc1cnc(C(=O)N2CCN(S(=O)(=O)c3ccc(F)c(F)c3F)CC2)cn1	none (no result: HIF act, T cruzi inh, SKKanGAS inh)
COc1ccc(-c2cn(-c3ccc(OC)cc3)c3[n+]2-c2ccccc2CC3)cc1	Beta cell apopt 132
COc1ccc2sc(-c3ccccc3OC)c(C#Cc3cncn3C)c2c1	none (no result: HIF act, Beta cell apopt, T cruzi inh, SKKanGAS inh, CSC inhib)
Cc1ccc(C)c(NC(=O)CSc2nc3nc(-c4cccs4)cc(C(F)(F)F)c3c(=O)[nH]2)c1	SKKanGAS inh 57.4, CSC inhib 95.8
Cc1ccc(S(=O)(=O)Nc2ccc(N3CCCCC3)cc2)cc1	none
O=S(=O)(/N=C/c1ccccc1O)c1cccs1	none (no result: Beta cell apopt, CSC inhib)
O=C(CN1CCC(Cc2ccccc2)CC1)NC(=O)NCc1ccccc1	none
O=C(CCCn1cnc([N+](=O)[O-])n1)Nc1ccc(F)c(Cl)c1	T cruzi inh 60
O=S(=O)(Nc1cccc(-c2nc3cccnc3s2)c1)c1ccc2c(c1)OCCO2	none
Cc1cc(C)c2c(=N)c3ccccc3n(CCCCCCCCn3c4ccccc4c(=N)c4c(C)cc(C)nc43)c2n1	none (no result: HIF act, Beta cell apopt, T cruzi inh, SKKanGAS inh, CSC inhib)
Cc1ccc(-c2nc3cccnc3s2)cc1NS(=O)(=O)c1ccc2c(c1)OCCO2	PfHsp90 yeast 2 89.3, CSC inhib 77.2
CCCCCCCCC(=O)NNC(=O)c1c(O)c2ccccc2n(CCC)c1=O	SKKanGAS inh 117
C=CCC(C(=O)OC)(C(=O)OC)c1ccc([N+](=O)[O-])cc1[N+](=O)[O-]	T cruzi inh 59
COC(=O)c1ccc(NC(=O)COc2ccc([N+](=O)[O-])cc2)cc1	none
O=S(c1ccccc1O)S(=O)c1ccccc1O (stereo not drawn)	none (no result: HIF act, Beta cell apopt, T cruzi inh, SKKanGAS inh, CSC inhib)
Cn1cc(-c2nnc(-c3ccccc3)o2)c2ccccc21	none
Oc1c(N=NC(=S)Nc2ccccc2F)c2ccccc2n1Cc1ccccc1Cl	T cruzi inh 68 (no result: SKKanGAS inh)
CN(C)CCCN(C(=O)c1ccc2c(c1)OCCO2)c1nc2cc3c(cc2s1)OCO3	none
CCOC(=O)C(=O)/C(C#N)=C/Nc1ccccc1	none (no result: PfHsp90 yeast 2)
c1ccc(C(c2nnnn2C2CCCC2)N2CCN(c3nc4ccccc4s3)CC2)cc1 (stereo not drawn)	T cruzi inh 71
COc1ccccc1NC(=O)C(C)OC(=O)CC1CCCCC1 (stereo not drawn)	none (no result: HIF act, T cruzi inh, SKKanGAS inh, CSC inhib)
Cc1cc(NC(=O)c2ccco2)sc1C	none (no result: HIF act, T cruzi inh, SKKanGAS inh)
C=C(C)c1cccc(C(C)(C)NC(=O)NC2CCN(Cc3ccccc3)CC2)c1	T cruzi inh 55
CCN(CC)c1ccc(N=Cc2ccc([N+](=O)[O-])o2)cc1	Beta cell apopt 75.4
CCCCCCC(=O)N(O)C1CC(=O)N(c2ccc(Br)cc2)C1=O (stereo not drawn)	PfHsp90 yeast 2 118.9
COc1ccc(S(=O)(=O)N2CCN(CC(=O)Nc3c(C)n[nH]c3C)CC2)cc1OC	none (no result: HIF act, T cruzi inh, SKKanGAS inh)
Clc1ccc(OCCn2ccnc2)c2ccccc12	T cruzi inh 69.7 (no result: PfHsp90 yeast 2)
N=c1n(Cc2ccccc2)c2ccccc2n1CC(O)COc1ccccc1 (stereo not drawn)	none
Cc1cc(NC(=O)c2ccc(F)cc2F)n(-c2nc3ccccc3[nH]2)n1	none (no result: PfHsp90 yeast 2)
N/C(=N\OC(=O)Cc1cccs1)c1ccccc1	HIF act active
CC1OC(CC(=O)O)CC2=C1C(=O)c1c(O)cccc1C2=O (stereo not drawn)	PfHsp90 yeast 2 106.0 (no result: HIF act, Beta cell apopt, T cruzi inh, SKKanGAS inh, CSC inhib)
CCN(CC)CCN(C(=O)c1ccc(C(=O)c2ccccc2)cc1)c1nc2ccc(OC)cc2s1	none
COC(=O)c1c(NC(=O)CN2C(=O)NC3(CCCCC3C)C2=O)sc2c1CCC2 (stereo not drawn)	none (no result: HIF act, T cruzi inh, SKKanGAS inh)
Cc1cc(C)c2nc(NC(=O)c3ccc([N+](=O)[O-])o3)sc2c1	none (no result: Beta cell apopt)
OC(CN1CCN(Cc2ccccc2)CC1)c1ccc(Br)cc1 (stereo not drawn)	T cruzi inh 57.2
c1ccc(N2N=C(c3cccs3)CC2c2ccco2)cc1 (stereo not drawn)	SKKanGAS inh 65
O=C(CSC(=O)c1ccccc1)Nc1ccccc1F	none (no result: HIF act, T cruzi inh, SKKanGAS inh)
C=C1C(=O)C=C2CN(C(=O)c3ccccc3)[C@@](Cc3ccc(F)cc3)(C(=O)OC)[C@@H]12	Beta cell apopt 113
CCN(CC)c1ccc(NC(=S)Nc2ccc(F)cc2)cc1	none (no result: Beta cell apopt, CSC inhib)
CCOc1cc(/C=N/NC(=O)c2cc(-c3cccc(OC)c3)nc3ccccc23)ccc1O	Beta cell apopt 98.7 (no result: PfHsp90 yeast 2)
Cc1ccc2nc(Cl)c3cc(C(=O)N(CCN(C)C)Cc4ccco4)sc3c2c1	T cruzi inh 56, CSC inhib 93
CC(C)c1ccc(N(C(=O)c2csnn2)C(C(=O)NC2CCCC2)c2cccnc2)cc1 (stereo not drawn)	none
O=C1Nc2ccc(Br)cc2C12NNc1ccccc1O2 (stereo not drawn)	PfHsp90 yeast 2 106, CSC inhib 83
Cc1[nH]n(-c2ncc(-c3ccccc3)s2)c(=O)c1C(c1ccc(Br)cc1)C(C#N)C#N (stereo not drawn)	SKKanGAS inh 86.1 (no result: CSC inhib)
